Test results published in ChEMBL document CHEMBL2412964, “Discovery of novel tetrahydro-pyrazolo [4,3-c] pyridines for the treatment of neuropathic pain: synthesis and neuropharmacology” (Eur J Med Chem, 2013).
Activity calls are given as the source filed them.

Assays:
[1] = test system: Radical scavenging activity; assay: Antioxidant activity assessed as DPPH radical scavenging activity after 20 mins […]; type: functional
Method in brief: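 Compounds mixed with methanolic DPPH (final 300 µM) in microplate; after 20 min absorbance at 517 nm read; methanolic DPPH as control. % scavenging = (A DPPH − A DPPH+compound)/A DPPH × 100; dose–response curve used for IC50.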

[2] = test system: Rattus norvegicus; assay: Antinociceptive activity in Wistar rat chronic constriction injury model assessed as reversal of mechanical allodynia at 100 mg/kg, ip after 30 mins (reference value: 4.7 +/- 2.1%); type: functional; details: route intraperitoneal
[3] = test system: Rattus norvegicus; assay: Antinociceptive activity in Wistar rat partial sciatic nerve ligation model assessed as reversal of spontaneous pain response at 100 mg/kg, ip after 30 mins (reference value: 3.2 +/- 0.3%); type: functional; details: route intraperitoneal
[4] = test system: Rattus norvegicus; assay: Antinociceptive activity in Wistar rat chronic constriction injury model assessed as reversal of cold allodynia at 100 mg/kg, ip after 120 mins (reference value: 5.4 +/- 1.9%); type: functional; details: route intraperitoneal
[5] = test system: Rattus norvegicus; assay: Antinociceptive activity in Wistar rat chronic constriction injury model assessed as reversal of tactile allodynia at 100 mg/kg, ip after 30 mins (reference value: 3.4 +/- 0.8%); type: functional; details: route intraperitoneal
[6] = test system: Rattus norvegicus; assay: Antinociceptive activity in ip dosed Wistar rat chronic constriction injury model assessed as reversal of tactile allodynia after 30 mins; type: functional; details: 0.5 h
Method in brief: (§1)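 Wistar rats (200–250 g) with nerve injury, compounds i.p. in 30% v/v PEG 400; dose–response curves in each sensory test (spontaneous pain and cold allodynia as paw withdrawal duration; tactile allodynia and hyperalgesia as withdrawal threshold). ED50 linearly interpolated between doses just above and below 50% response; time of peak effect recorded.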

[7] = molecular target: Cathepsin S (Homo sapiens) (UniProt P25774); assay: Inhibition of human recombinant cathepsin S using Z-Val-Val-Arg-AMC as substrate at 50 uM preincubated for 10 mins prior to substrate addition measured after 30 mins by fluorescence spectrophotometric analysis relative to control
[8] = test system: Mus musculus; assay: Antinociceptive activity in Swiss albino mouse assessed as inhibition of acetic acid-induced writhing at 100 mg/kg administered 30 mins prior to acetic acid-challenge measured for 30 mins relative to control; type: functional
Method in brief: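 Swiss albino mice (20–25 g, either sex); writhing induced by i.p. 0.1 mL of 2.0% v/v acetic acid given half an hour after test compound dosing.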

[9] = test system: Rattus norvegicus; assay: Antinociceptive activity in ip dosed Wistar rat chronic constriction injury model assessed as reversal of cold allodynia after 30 mins; type: functional; details: 0.5 h; method in brief: as §1
[10] = test system: Rattus norvegicus; assay: Antinociceptive activity in ip dosed Wistar rat partial sciatic nerve ligation model assessed as reversal of spontaneous pain response after 30 mins; type: functional; details: 0.5 h; method in brief: as §1
[11] = test system: Rattus norvegicus; assay: Antinociceptive activity in ip dosed Wistar rat partial sciatic nerve ligation model assessed as reversal of tactile allodynia after 60 mins; type: functional; details: 1 h; method in brief: as §1
[12] = organism: Rattus norvegicus; assay: Neuroprotective activity in Wistar rat chronic constriction injury model assessed as inhibition of nitric oxide production in brain after 2 hrs by Griess method relative to control; type: functional
Method in brief: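 Wistar rats of either sex (200-250 g) with chronic constriction of the left sciatic nerve. On day 9 post-injury, compound given i.p. in 30% v/v PEG 400; tissue taken 2 h after dosing. Nitrate reduced to nitrite, nitrite measured colorimetrically with Griess reagent against a standard curve. Results expressed as percentage of vehicle-treated control; n = 4.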

[13] = test system: Rattus norvegicus; assay: Antinociceptive activity in Wistar rat partial sciatic nerve ligation model assessed as reversal of spontaneous pain response at 100 mg/kg, ip after 120 mins (reference value: 1.2 +/- 0.1%); type: functional; details: route intraperitoneal
[14] = test system: Mus musculus; assay: Anticonvulsant activity in ip dosed Swiss albino mouse assessed as protection against picrotoxin-induced seizure administered 30 mins prior to picrotoxin-challenge measured after 0.5 hrs; type: functional; details: read-out: MED
Method in brief: (§2)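 Mice, either sex, 20-25 g, given compound i.p. at 30, 100 and 300 mg/kg. Thirty minutes later, picrotoxin 3.15 mg/kg was injected s.c. in 0.01 mL/g body weight. Animals were isolated and watched for 45 min for a threshold convulsion, and protection was scored as its absence. Examined at 0.5 and 4 h. Value reported is the minimum dose active in half or more of the mice (n = 3).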

[15] = test system: Rattus norvegicus; assay: Antinociceptive activity in ip dosed Wistar rat chronic constriction injury model assessed as reversal of spontaneous pain response after 30 mins; type: functional; details: 0.5 h; method in brief: as §1
[16] = test system: Rattus norvegicus; assay: Antinociceptive activity in ip dosed Wistar rat partial sciatic nerve ligation model assessed as reversal of cold allodynia after 30 mins; type: functional; details: 0.5 h; method in brief: as §1
[17] = test system: Mus musculus; assay: Anticonvulsant activity in ip dosed Swiss albino mouse assessed as protection against picrotoxin-induced seizure administered 30 mins prior to picrotoxin-challenge measured after 4 hrs; type: functional; details: read-out: MED; method in brief: as §2
[18] = test system: Mus musculus; assay: Antinociceptive activity in Swiss albino mouse assessed as inhibition of formalin-induced flinching at 100 mg/kg administered 30 mins prior to test measured up to 5 mins relative to control; type: functional
[19] = test system: Rattus norvegicus; assay: Antinociceptive activity in Wistar rat chronic constriction injury model assessed as reversal of tactile allodynia at 100 mg/kg, ip after 60 mins (reference value: 1.3 +/- 0.3%); type: functional; details: route intraperitoneal
[20] = test system: Rattus norvegicus; assay: Antinociceptive activity in ip dosed Wistar rat chronic constriction injury model assessed as reversal of mechanical allodynia after 30 mins; type: functional; details: 0.5 h; method in brief: as §1
[21] = test system: Rattus norvegicus; assay: Antinociceptive activity in Wistar rat partial sciatic nerve ligation model assessed as reversal of tactile allodynia at 100 mg/kg, ip after 60 mins (reference value: 12.5 +/- 1.2%); type: functional; details: route intraperitoneal
[22] = test system: Rattus norvegicus; assay: Antinociceptive activity in Wistar rat partial sciatic nerve ligation model assessed as reversal of mechanical allodynia at 100 mg/kg, ip after 120 mins (reference value: 2.9 +/- 0.3%); type: functional; details: route intraperitoneal
[23] = test system: Rattus norvegicus; assay: Antinociceptive activity in ip dosed Wistar rat partial sciatic nerve ligation model assessed as reversal of cold allodynia after 60 mins; type: functional; details: 1 h; method in brief: as §1
[24] = test system: Mus musculus; assay: Anticonvulsant activity in Swiss albino mouse assessed as protection against picrotoxin-induced seizure at 300 mg/kg, ip administered 30 mins prior to picrotoxin-challenge measured after 4 hrs; type: functional, organism-based; parameters: dose 300 mg/kg; method in brief: as §2
[25] = test system: Rattus norvegicus; assay: Antinociceptive activity in ip dosed Wistar rat chronic constriction injury model assessed as reversal of tactile allodynia after 60 mins; type: functional; details: 1 h; method in brief: as §1
[26] = test system: Rattus norvegicus; assay: Antinociceptive activity in ip dosed Wistar rat chronic constriction injury model assessed as reversal of spontaneous pain response after 60 mins; type: functional; details: 1 h; method in brief: as §1
[27] = test system: Rattus norvegicus; assay: Antinociceptive activity in ip dosed Wistar rat chronic constriction injury model assessed as reversal of cold allodynia after 60 mins; type: functional; details: 1 h; method in brief: as §1
[28] = test system: Rattus norvegicus; assay: Antinociceptive activity in ip dosed Wistar rat chronic constriction injury model assessed as reversal of mechanical allodynia after 60 mins; type: functional; details: 1 h; method in brief: as §1
[29] = test system: Rattus norvegicus; assay: Antinociceptive activity in ip dosed Wistar rat partial sciatic nerve ligation model assessed as reversal of tactile allodynia after 120 mins; type: functional; details: 2 h; method in brief: as §1
[30] = test system: Rattus norvegicus; assay: Antinociceptive activity in ip dosed Wistar rat partial sciatic nerve ligation model assessed as reversal of tactile allodynia after 30 mins; type: functional; details: 0.5 h; method in brief: as §1

Cathepsin S (Homo sapiens), sequence (P25774 115-331 limits assumed): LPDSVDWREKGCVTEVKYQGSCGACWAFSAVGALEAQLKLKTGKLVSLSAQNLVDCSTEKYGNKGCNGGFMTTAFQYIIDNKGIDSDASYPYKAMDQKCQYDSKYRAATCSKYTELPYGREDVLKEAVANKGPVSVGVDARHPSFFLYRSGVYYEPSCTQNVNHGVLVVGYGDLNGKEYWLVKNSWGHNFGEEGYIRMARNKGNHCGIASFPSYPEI

SMILES | IC50 [1] | Activity [2] | Activity [3] | Activity [4] | Activity [5] | ED50 [6] | inhibition [7] | inhibition in vivo at 100 mg/kg [8] | ED50 [10] | inhibition (INH) [12] | Activity [13] | minimal effective dose [14] | minimal effective dose [17] | inhibition in vivo at 100 mg/kg [18] | Activity [19] | Activity [21] | Activity [22] | ED50 [23] | ED50 [26] | ED50 [27] | other results
CCN1CCc2c(c(C(C)(C)C)nn2C(=O)Nc2ccc(Br)cc2)C1 | 81 µM | 81.9% | 90.4% | 56.9% | 66.7% | 23.8 mg/kg | 39.9% | 72.8% | 29 mg/kg | 16.4% | 43.1% | 100 mg/kg | 100 mg/kg | 0% | 58.2% | 44.9% | 41.1% | – | – | – | ED50 [9]: 41.4 mg/kg; ED50 [11]: 37.5 mg/kg; ED50 [15]: 27.3 mg/kg; ED50 [16]: 68 mg/kg; ED50 [20]: 37.3 mg/kg
CCN1CCc2c(c(C(C)(C)C)nn2C(=O)Nc2ccc(C)cc2C)C1 | 134 µM | 93.8% | 89.9% | 40.4% | 69.7% | – | 12.1% | 71.1% | 7.4 mg/kg | 12.5% | 64.2% | 300 mg/kg | – | 15.7% | 54.5% | 50.4% | 46.3% | 44.4 mg/kg | 15.5 mg/kg | 29.8 mg/kg | Activity [24]: inactive; ED50 [25]: 23.4 mg/kg; ED50 [28]: 25.7 mg/kg; ED50 [29]: 36.1 mg/kg
CCN1CCc2c(c(C(C)(C)C)nn2C(=O)Nc2c(C)cccc2C)C1 | 102 µM | 69.4% | 93.9% | 18.8% | 90.1% | 21.7 mg/kg | 34.1% | 73.7% | 8.1 mg/kg | 15.3% | 57.8% | 100 mg/kg | 100 mg/kg | 15.7% | 54.5% | 61.6% | 50% | 65.8 mg/kg | 10.4 mg/kg | 37.4 mg/kg | ED50 [30]: 24.9 mg/kg; ED50 [28]: 38.3 mg/kg
